Experiments:
[1] = target: T1, Tyrosine-protein phosphatase non-receptor type 1 (Homo sapiens, UniProt P18031); experiment: Inhibition of human recombinant PTP1B using p-nitrophenyl phosphate as substrate after 30 mins
T1 sequence (P18031 whole entry): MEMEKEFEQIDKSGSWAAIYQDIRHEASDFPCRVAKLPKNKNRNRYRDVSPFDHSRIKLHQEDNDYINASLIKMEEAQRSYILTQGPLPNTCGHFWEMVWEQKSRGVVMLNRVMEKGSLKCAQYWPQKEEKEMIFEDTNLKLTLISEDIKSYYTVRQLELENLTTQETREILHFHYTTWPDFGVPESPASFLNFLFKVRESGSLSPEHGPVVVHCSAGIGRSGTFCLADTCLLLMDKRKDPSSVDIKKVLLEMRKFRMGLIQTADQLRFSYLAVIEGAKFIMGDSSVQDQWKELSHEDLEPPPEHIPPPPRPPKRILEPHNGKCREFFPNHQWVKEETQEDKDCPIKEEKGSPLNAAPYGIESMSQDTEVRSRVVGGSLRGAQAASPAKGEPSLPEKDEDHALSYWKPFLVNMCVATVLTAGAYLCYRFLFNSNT
Summary of the method: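 Human recombinant enzyme (0.05–0.1 µg) with 2 mM p-NPP in 50 mM citrate pH 6.0, 0.1 M NaCl, 1 mM EDTA, 1 mM DTT, 37 °C for 30 min. IC50 by regression, mean ± SD of three replicates.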

MDA-MB-231 [2] = experiment: Ratio of tamoxifen IC50 to compound IC50 for human MDA-MB-231 cells; format: functional
NCI/ADR-RES = experiment: Ratio of tamoxifen IC50 to compound IC50 for human MCF7/ADR cells; format: functional
MCF7 = experiment: Cytotoxicity against human MCF7 cells after 48 hrs by MTT assay; format: functional, cell-based
Summary of the method: (§1)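 Cells kept in DMEM with 10% heat-inactivated FBS, 4.5 g/L D-glucose, sodium pyruvate and L-glutamine at 37 °C, 5% CO2. Seeded at 1 × 10^4 cells/well, left to adhere 24 h, then exposed 48 h to a range of concentrations at 0.05% (v/v) DMSO final. MTT added for 4 h, absorbance at 550 nm. Viability taken relative to control wells; IC50 from triplicates, mean ± SD.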

[3] = Cytotoxicity against human MCF7/ADR cells after 48 hrs by MTT assay; format: functional, cell-based, NCI/ADR-RES; summary of the method: as §1
MDA-MB-231 [4] = experiment: Cytotoxicity against human MDA-MB-231 cells after 48 hrs by MTT assay; format: functional, cell-based; summary of the method: as §1
[5] = Homo sapiens, MCF7, 48 h, read-out: IC50
[6] = Homo sapiens, NCI/ADR-RES, 48 h, read-out: IC50
[7] = Homo sapiens, MDA-MB-231, 48 h, read-out: IC50

Row | Compound | IC50 [1] | Ratio IC50 (MDA-MB-231 [2]) | Ratio IC50 (NCI/ADR-RES) | IC50 (MCF7; [5]) | IC50 [3, 6] | IC50 (MDA-MB-231 [4]; [7]) | IC50 (MCF7; mcf7) | IC50 ([3]; nci/adr-res) | IC50 (MDA-MB-231 [4]; mda-mb-231)
1 | CC(C)=CCc1c2c(c(O)c3c(=O)c(-c4ccc(O)cc4)coc13)CC(C(C)(C)O)O2 (centres undefined) [ECHRENONE B10] | 24.2 µM | >3 | 1.93 | 4.32 µM | 5.76 µM | 3.97 µM |  |  | 
2 | CC(C)=CCc1cc(-c2coc3c(CC=C(C)C)c(O)ccc3c2=O)ccc1O [ERYSUBIN F] | 7.8 µM |  |  |  |  |  |  |  | 
3 | CC/C(=C(\c1ccccc1)c1ccc(OCCN(C)C)cc1)c1ccccc1 [TAMOXIFEN] |  |  |  | 11.4 µM |  |  |  |  | 

Continued, in another order:

Row | IC50 [1] | Compound | Ratio IC50 (MDA-MB-231 [2]) | Ratio IC50 (NCI/ADR-RES) | IC50 (MCF7; [5]) | IC50 [3, 6] | IC50 (MDA-MB-231 [4]; [7]) | IC50 (MCF7; mcf7) | IC50 ([3]; nci/adr-res) | IC50 (MDA-MB-231 [4]; mda-mb-231)
4 | 4.6 µM | COc1ccc([C@H]2COc3cc(O)cc(O)c3C2=O)cc1CC=C(C)C [ERYTHRADDISON III] |  |  | 6.84 µM | 9.22 µM | 6.92 µM |  |  | 
5 | 17.4 µM | CC(C)=CCc1cc2c(=O)c(-c3ccc(O)cc3O)coc2c(CC=C(C)C)c1O [ERYTHRADDISON II] |  |  | 11.4 µM | 6.75 µM | 4.57 µM |  |  | 
6 | 13.8 µM | COc1cc2c(cc1[C@H]1COc3cc(O)cc(O)c3C1=O)C=CC(C)(C)O2 [ERYTHRADDISON IV] |  |  | 11 µM | 6.06 µM | 6.34 µM |  |  | 
7 | > 30 µM | COC(c1c2c(c(O)c3c(=O)c(-c4ccc(O)cc4)coc13)C=CC(C)(C)O2)C(O)C(C)(C)O (centres undefined) [ERYTHRADDISON I] |  |  |  |  |  | Not Active | Not Active | Not Active

Source: ChEMBL document CHEMBL2157970, “New prenylated isoflavonoids as protein tyrosine phosphatase 1B (PTP1B) inhibitors from Erythrina addisoniae” (Bioorg Med Chem, 2012)
